From PubChem BioAssay AID588750 (Vanderbilt Specialized Chemistry Center, 2011)
Active and inactive are the calls of the source.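 The calls were made as follows: active = compounds with a dose-dependent response, reported with half-maximal potency and percent of the acetylcholine maximum; inactive = the rest.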

Target: Muscarinic acetylcholine receptor M3 (Rattus norvegicus) (UniProt P08483)
Assay: potentiation of ACh response at rat M3 – CHO cells, Fluo-4 calcium mobilization, selectivity assay for M4 PAM project, dose response (AID 588750)
Details: CHO rat M3, Fluo-4 calcium mobilization; series mostly up to 30 µM; percent of ACh max: at the top concentration
Method in brief: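 system = CHO cells stably expressing cloned rat M3 muscarinic receptor | reagent = acetylcholine at EC20, followed by acetylcholine at EC80 | timing = compound pre-incubation 144 s before ACh EC20, read at 37 °C | signal = kinetic calcium fluorescence with Fluo-4 AM dye loaded at 2.3 µM | control set = maximal acetylcholine response at 1 mM for normalization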

Percent of ACh max, inactive:
Cc1nc2sc(C(=O)NCCc3ccncc3)c(N)c2c(C)c1Cl 19.2
Cc1nc2sc(C(=O)NCc3cccnc3)c(N)c2c(C)c1Cl 13.5 [at 45.3 µM]
Cc1nc2sc(C(=O)NCc3ccccc3)c(N)c2c(C)c1Cl 14.2 [at 37.4 µM]
Cc1nc2sc(C(=O)NCc3ccc4c(c3)OCO4)c(N)c2c(C)c1Cl 14.8 [at 36.8 µM]
Cc1nc2sc(C(=O)NCc3cccc(F)c3F)c(N)c2c(C)c1Cl 15.9
Cc1nc2sc(C(=O)NC3CC3)c(N)c2c(C)c1Cl 19.5
Cc1nc2sc(C(=O)NCc3nccs3)c(N)c2c(C)c1Cl 20.6
Cc1nc2sc(C(=O)NCc3ccncc3)c(N)c2c(C)c1Cl 16.7 [at 45.3 µM]
Cc1nc2sc(C(=O)NCc3ccncn3)c(N)c2c(C)c1Cl 17.7
